# ChEMBL document CHEMBL1122720, “Synthesis and neuroleptic activity of N-[(1-ethyl-2-pyrrolidinyl)methyl]-2-methoxy-5-sulfonamidobenzamide s” (J Med Chem, 1984)
# Assays:
# Canis familiaris = experiment: Inhibition of apomorphine induced emesis in dogs following p.o. administration.; assay type: functional; details: Canis lupus familiaris, po
# Method in brief: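 Dogs were fasted and dosed 1 h before apomorphine 0.1 mg/kg s.c. Vomits within 30 min were counted and compared with the same dog's count 2 weeks earlier. ED50 was found by the up-and-down method.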
# [1] = Toxicity in mice following p.o. administration.; assay type: organism-based; details: mouse, in vivo, po
# Method in brief: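 Groups of 10 mice received the drug orally. Deaths were scored on day 7 after dosing, and LD50 (mg/kg) was obtained by graphical interpolation.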
# Mus musculus = experiment: Inhibition of apomorphine induced climbing in mice following p.o. administration.; assay type: functional; details: po
# Method in brief: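 Mice in two to three groups of 10 got the drug orally as a gum arabic suspension, then apomorphine 1 mg/kg s.c. 60 min later. Each mouse was caged in wire mesh and watched for 3 min from 20 min after apomorphine for wall-climbing, judged against a control group. ED50 (mg/kg) came from regression analysis.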
SMILES,ED50 (Canis familiaris) [mg/kg],LD50 [1] [mg/kg],ED50 (Mus musculus) [mg/kg]
CCN1CCCC1CNC(=O)c1cc(NS(=O)(=O)NC)c(C)cc1OC (stereo unspecified),> 1,> 1000,> 50
CCN1CCCC1CNC(=O)c1cc(NS(C)(=O)=O)c(C)cc1OC (stereo unspecified),1,750,35.6
CCN1CCCC1CNC(=O)c1cc(NS(=O)(=O)NC)c(Cl)cc1OC (stereo unspecified),> 1,> 1000,> 50
CCN1CCCC1CNC(=O)c1cc(NS(=O)(=O)NC)ccc1OC (stereo unspecified),> 1,> 1000,> 50
CCN1CCCC1CNC(=O)c1cc(NS(N)(=O)=O)ccc1OC (stereo unspecified),10,> 1000,> 50
CCN1CCCC1CNC(=O)c1cc(NS(=O)(=O)N(C)C)ccc1OC (stereo unspecified),1,750,> 50
CCN1CCCC1CNC(=O)c1cc(N(C)S(C)(=O)=O)ccc1OC (stereo unspecified),0.17,> 1000,22.9
CCN1CCCC1CNC(=O)c1cc(N(C)S(N)(=O)=O)c(C)cc1OC (stereo unspecified),1,> 1000,> 50
CCN1CCCC1CNC(=O)c1cc(NS(C)(=O)=O)c(Cl)cc1OC (stereo unspecified),0.1,> 1000,9.1
CCN1CCCC1CNC(=O)c1cc(NS(N)(=O)=O)c(C)cc1OC (stereo unspecified),> 1,> 1000,> 50
CCN1CCCC1CNC(=O)c1cc(N(C)S(=O)(=O)N(C)C)ccc1OC (stereo unspecified),1,750,36.2
CCN1CCCC1CNC(=O)c1cc(NS(=O)(=O)N(C)C)c(Cl)cc1OC (stereo unspecified),0.05,> 1000,8.3
CCN1CCCC1CNC(=O)c1cc(N(C)S(N)(=O)=O)c(Cl)cc1OC (stereo unspecified),1,> 1000,> 50
CCN1CCCC1CNC(=O)c1cc(NS(=O)(=O)N(C)C)c(C)cc1OC (stereo unspecified),0.05,> 1000,13.3
CCN1CCCC1CNC(=O)c1cc(N(C)S(C)(=O)=O)c(C)cc1OC (stereo unspecified),1,> 1000,26.1
CCN1CCCC1CNC(=O)c1cc(N(C)S(=O)(=O)N(C)C)c(C)cc1OC (stereo unspecified),1,750,> 50
CCN1CCCC1CNC(=O)c1cc(N(C)S(=O)(=O)N(C)C)c(Cl)cc1OC (stereo unspecified),0.1,750,31.8
CCN1CCCC1CNC(=O)c1cc(N(C)S(N)(=O)=O)ccc1OC (stereo unspecified),1,> 1000,> 50
CCN1CCCC1CNC(=O)c1cc(N(C)S(C)(=O)=O)c(Cl)cc1OC (stereo unspecified),0.1,> 500,7.7
CCN1CCCC1CNC(=O)c1cc(NS(C)(=O)=O)ccc1OC (stereo unspecified),2,> 500,> 50
CCN1CCCC1CNC(=O)c1cc(NS(N)(=O)=O)c(Cl)cc1OC (stereo unspecified),1,> 1000,> 50
CCN1CCCC1CNC(=O)c1cc(S(N)(=O)=O)ccc1OC (stereo unspecified) [SULPIRIDE],0.09,> 3000,174
